Data as given in ChEMBL document CHEMBL1123969, “Cardiovascular effects of new water-soluble derivatives of forskolin” (J Med Chem, 1988).
In brackets after ≈: the same amount, converted by molar mass. Activity calls are given as the source filed them. No cut-off for these calls is given here.

Experiments:
Felis catus [1] = experiment: Effective dose for lowering of blood pressure in anesthetized cat when administered intravenously; NA=Not active; format: functional, organism-based
How it was run: (§1)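 Cats of either sex, 3–4 kg, under ether induction and chloralose (70 mg/kg iv). Compounds in distilled water or propylene glycol were given iv via the femoral vein at 0.01–10 mg/kg. Fall in mean arterial pressure read 10 min post-dose. ED20 taken graphically from the log dose-response curve, with doses run in triplicate.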

Cavia porcellus [2] = species on record: Cavia porcellus; experiment: Positive inotropic activity was assessed in spontaneously beating guinea pig atria; NA=Not active; format: functional, organism-based
How it was run: (§2)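 Guinea pig atria, spontaneously beating, in Ringer solution at 32 °C gassed with 95% O2/5% CO2. Isometric force recorded at 0.5–1 g initial tension after 30 min stabilization. Compounds in water or propylene glycol given cumulatively at 0.01–30 μg/mL, with 7 min contact per dose. EC50 for a 50% force increase taken graphically from the dose-response curve, in triplicate.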

Cavia porcellus [3] = species on record: Cavia porcellus; experiment: Positive inotropic activity in spontaneously beating guinea pig atria; format: functional, organism-based; how it was run: as §2
Canis familiaris [4] = experiment: Dose required to produce 50 % increase in left ventricular dP/dt max in anesthetized dogs when administered intravenously; format: functional; settings: Canis lupus familiaris, Heart left ventricle, iv
How it was run: (§3)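 Male mongrel dogs (10–18 kg), anesthetized with pentobarbital sodium 35 mg/kg iv, then infused with pentobarbitone 3–5 mg/kg per h, intubated and breathing spontaneously. Compounds in distilled water, given iv via the femoral vein in 0.1 mL/kg. Four to six doses between 0.01 and 3 mg/kg, 10–30 min apart. Percent change in LV dP/dt max over the initial value; ED50 taken from the dose-response curve.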

[5] = Acute toxicity in mice when administered intraperitoneally; format: organism-based; settings: mouse, in vivo, ip
How it was run: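 Mice (18-20 g), either sex; compound dissolved in distilled water or suspended in 0.5% (carboxymethyl)cellulose, injected ip at 10, 30, 100, 300 and 1000 mg/kg (1 mL/100 g body weight). Animals observed for 48 h. Approximate LD50 calculated by the Campbell and Richter method.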

Felis catus [6] = experiment: Effective dose for lowering blood pressure in anesthetized cat when administered intravenously; format: functional; settings: iv; how it was run: as §1
Canis familiaris [7] = experiment: Percent increase of heart rate in anesthetized dogs at a dose of 0.03 mg/kg; format: functional, Canis lupus familiaris
How it was run: (§4)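 Anesthesia was pentobarbital sodium 35 mg/kg iv, maintained with pentobarbitone 3–5 mg/kg per h. Male mongrel dogs, 10–18 kg, intubated for spontaneous breathing. Aqueous solutions were given iv via the femoral vein at 0.1 mL/kg, in escalating doses with 10–30 min between doses. Mean BP fall and percent heart-rate increase were recorded at each dose, with lead II ECG.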

Canis familiaris [8] = experiment: Fall in mean blood pressure in anesthetized dogs at a dose of 1 mg/kg; format: functional, Canis lupus familiaris; how it was run: as §4
Canis familiaris [9] = experiment: Fall in mean blood pressure in anesthetized dogs at a dose of 0.3 mg/kg; format: functional, Canis lupus familiaris; how it was run: as §4
Canis familiaris [10] = species on record: Canis familiaris; experiment: (§5) Percent increase in LV dP/dt max; format: functional, Canis lupus familiaris; how it was run: as §3
Canis familiaris [11] = species on record: Canis familiaris; experiment: as §5; format: functional, Canis lupus familiaris; how it was run: as §3; remark: listed apart in the source
Canis familiaris [12] = experiment: Fall in mean blood pressure in anesthetized dogs at a dose of 0.1 mg/kg; format: functional, Canis lupus familiaris; how it was run: as §4
Canis familiaris [13] = experiment: Percent increase of heart rate in anesthetized dogs at a dose of 0.1 mg/kg; format: functional, Canis lupus familiaris; how it was run: as §4
Canis familiaris [14] = species on record: Canis familiaris; experiment: as §5; format: functional, Canis lupus familiaris; how it was run: as §3; remark: listed apart in the source
Canis familiaris [15] = experiment: Percent increase of heart rate in anesthetized dogs at a dose of 1 mg/kg; format: functional, Canis lupus familiaris; how it was run: as §4
Canis familiaris [16] = experiment: Percent increase of heart rate in anesthetized dogs at a dose of 0.3 mg/kg; format: functional, Canis lupus familiaris; how it was run: as §4
Canis familiaris [17] = species on record: Canis familiaris; experiment: as §5; format: functional, Canis lupus familiaris; how it was run: as §3; remark: listed apart in the source

| SMILES | ED20 (Felis catus [1]) | EC50 (Cavia porcellus [2]) | EC50 (Cavia porcellus [3]) [µg/mL] | ED50 (Canis familiaris [4]) [mg/kg] | LD50 [5] [mg/kg] | ED20 (Felis catus [6]) [mg/kg] | also measured |
| --- | --- | --- | --- | --- | --- | --- | --- |
| C=C[C@@]1(C)CC(=O)[C@]2(O)C3(C)C(C(O)C(OC(=O)CN4CCC(O)(c5ccccc5)CC4)[C@@]2(C)O1)C(C)(C)CC[C@@H]3O.Cl (stereo partly drawn) | inactive | Not Active |  |  |  |  |  |
| C=C[C@@]1(C)CC(=O)[C@]2(O)[C@@]3(C)[C@@H](O)CCC(C)(C)[C@@H]3[C@H](O)[C@H](OC(C)=O)[C@@]2(C)O1 [COLFORSIN] |  |  | 0.02 (≈ 0.0487 µM) | 0.007 | 92 | 0.038 |  |
| C=C[C@@]1(C)CC(=O)[C@]2(O)C3(C)C(C(OC(=O)CN4CCC(O)CC4)C(O)[C@@]2(C)O1)C(C)(C)CC[C@@H]3O.Cl (stereo partly drawn) | inactive |  | 3 |  |  |  |  |
| C=C[C@@]1(C)CC(=O)[C@]2(O)C3(C)C(C(OC(=O)CN4CCCCC4)C(O)[C@@]2(C)O1)C(C)(C)CC[C@@H]3O.Cl (stereo partly drawn) |  |  | 1.8 | 0.052 | 85 | 3 | Heart rate (Canis familiaris [7]): 6.2%; BP (Canis familiaris [8]): 72 mmHg; BP (Canis familiaris [9]): 30.2 mmHg; Activity (Canis familiaris [10]): 94%; Activity (Canis familiaris [11]): 48%; BP (Canis familiaris [12]): 8.8 mmHg; Heart rate (Canis familiaris [13]): 8.8%; Activity (Canis familiaris [14]): 64%; Heart rate (Canis familiaris [15]): 13.8%; Heart rate (Canis familiaris [16]): 9.8%; Activity (Canis familiaris [17]): 123% |
| C=C[C@@]1(C)CC(=O)[C@]2(O)C3(C)C(C(OC(=O)CCCN4CCN(C)CC4)C(O)[C@@]2(C)O1)C(C)(C)CC[C@@H]3O.Cl (stereo partly drawn) |  |  | 0.2 | 0.41 | 65 | 1 |  |
| C=C[C@@]1(C)CC(=O)[C@]2(O)C3(C)C(C(OC(=O)CN4C(C)CCCC4C)C(O)[C@@]2(C)O1)C(C)(C)CC[C@@H]3O.Cl (stereo partly drawn) | inactive | Not Active |  |  |  |  |  |
| C=C[C@@]1(C)CC(=O)[C@]2(O)C3(C)C(C(OC(=O)CCN4CCOCC4)C(O)[C@@]2(C)O1)C(C)(C)CC[C@@H]3O.Cl (stereo partly drawn) | inactive | Not Active |  |  |  |  |  |
| C=C[C@@]1(C)CC(=O)[C@]2(O)C3(C)C(C(O)C(OC(=O)CN(CC(=O)OC4C(O)C5C(C)(C)CC[C@H](O)C5(C)[C@@]5(O)C(=O)C[C@](C)(C=C)O[C@]45C)Cc4ccccc4)[C@@]2(C)O1)C(C)(C)CC[C@@H]3O (stereo partly drawn) | inactive | Not Active |  |  |  |  |  |
| C=C[C@@]1(C)CC(=O)[C@]2(O)C3(C)C(C(O)C(OC(=O)CN4CCOCC4)[C@@]2(C)O1)C(C)(C)CC[C@@H]3O.Cl (stereo partly drawn) |  |  | 0.35 | 0.035 | 25 |  |  |
| C=C[C@@]1(C)CC(=O)[C@]2(O)C3(C)C(C(OC(=O)CCN4CCCCC4)C(O)[C@@]2(C)O1)C(C)(C)CC[C@@H]3O.Cl (stereo partly drawn) |  |  | 0.5 | 0.3 | 30 | 1 |  |
| C=C[C@@]1(C)CC(=O)[C@]2(O)C3(C)C(C(OC(=O)CN4CCC(C)CC4)C(O)[C@@]2(C)O1)C(C)(C)CC[C@@H]3O.Cl (stereo partly drawn) | inactive |  | 2.6 |  |  |  |  |
| C=C[C@@]1(C)CC(=O)[C@]2(O)C3(C)C(C(O)C(OC(=O)CNC(=O)OC(C)(C)C)[C@@]2(C)O1)C(C)(C)CC[C@@H]3O (stereo partly drawn) | inactive |  | 9.2 (≈ 17.5 µM) |  |  |  |  |
| C=C[C@@]1(C)CC(=O)[C@]2(O)C3(C)C(C(O)C(OC(=O)CN4C(C)CCCC4C)[C@@]2(C)O1)C(C)(C)CC[C@@H]3O.Cl (stereo partly drawn) | inactive | Not Active |  |  |  |  |  |
| C=C[C@@]1(C)CC(=O)[C@]2(O)C3(C)C(C(OC(=O)CN4CCOCC4)C(O)[C@@]2(C)O1)C(C)(C)CC[C@@H]3O.Cl (stereo partly drawn) |  |  | 0.5 | 0.11 | 82.5 | 3 |  |
| C=C[C@@]1(C)CC(=O)[C@]2(O)C3(C)C(C(OC(=O)Cn4c(=O)c5c(ncn5COCCOC)n(C)c4=O)C(O)[C@@]2(C)O1)C(C)(C)CC[C@@H]3O (stereo partly drawn) | inactive | Not Active |  |  |  |  |  |
| C=C[C@@]1(C)CC(=O)[C@]2(O)C3(C)C(C(OC(=O)CN(CC)CC)C(O)[C@@]2(C)O1)C(C)(C)CC[C@@H]3O.Cl (stereo partly drawn) | inactive | Not Active |  |  |  |  |  |
| C=C[C@@]1(C)CC(=O)[C@]2(O)C3(C)C(C(O)C(OC(=O)C(C)N4CCOCC4)[C@@]2(C)O1)C(C)(C)CC[C@@H]3O.Cl (stereo partly drawn) |  |  | 0.27 | 0.04 | 30 | 2 |  |
